Laboratory results published in ChEMBL document CHEMBL3817745, “Structure-Activity Relationship for the 4(3H)-Quinazolinone Antibacterials” (J Med Chem, 2016).
Converted amounts (≈) assume the structure as drawn. The source made the active and inactive calls. No cut-off for these calls is given here.

How the values were obtained:
Staphylococcus aureus [1] = experiment: […] activity against methicillin-resistant Staphylococcus aureus NRS70; assay type: functional; conditions: read-out: MBC99.9
Staphylococcus aureus [2] = experiment: […] activity against multidrug resistant Staphylococcus aureus ATCC 27660; assay type: functional; conditions: read-out: MBC99.9
Enterococcus faecium = experiment: Antibacterial activity against Enterococcus faecium NCTC 7171 incubated for 16 to 20 hrs by microdilution method; assay type: functional
Summary of the method: (§1)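 CLSI broth microdilution. 2-fold serial dilutions were made in cation-adjusted Mueller–Hinton broth, with 5% lysed horse blood added for Streptococcus strains, in triplicate. Inoculum 5×10^5 CFU/mL. Plates incubated 36 °C for 16–20 h. MIC taken as the lowest concentration visibly inhibiting growth.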

Plasma = experiment: Drug level in plasma of ICR mouse neutropenic thigh model of methicillin-resistant Staphylococcus aureus NRS70 infection at 10 mg/kg, sc tid administered every 8 hrs starting from 1 hr post infection and measured 7 hrs post last dose by UPLC analysis; assay type: ADME, organism-based; conditions: in vivo, BLD = below limit of detection
Summary of the method: (§2)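 Neutropenic thigh model (cyclophosphamide 200 mg/kg ip, NRS70 im), sc doses at 1, 9 and 17 h; at 24 h cardiac blood and uninfected thigh taken (n = 8 per group); thigh homogenate supernatant and plasma acetonitrile-quenched with internal standard, analysed by UPLC with MRM detection.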

[3] = test system: Staphylococcus epidermidis; experiment: Antibacterial activity against Staphylococcus epidermidis ATCC 35547 incubated for 16 to 20 hrs by microdilution method; assay type: functional; summary of the method: as §1
Staphylococcus aureus [4] = experiment: Antibacterial activity against methicillin-resistant Staphylococcus aureus NRS70 in ICR mouse neutropenic thigh infection model assessed as reduction in bacterial load at 10 mg/kg, sc tid administered every 8 hrs starting from 1 hr post infection and measured 7 hrs post last dose; assay type: functional, organism-based
Summary of the method: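 Female ICR mice (n = 8 per group) made neutropenic with ip cyclophosphamide 200 mg/kg at 4 days and 1 day pre-infection; 100 μL NRS70 (~1×10^6 CFU/mL in brain–heart infusion) injected im into right thigh; sc doses at 1, 9, 17 h; thighs harvested at 24 h, homogenized, plated in triplicate on LB agar; log10 CFU/g.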

[5] = test system: Staphylococcus haemolyticus; experiment: Antibacterial activity against Staphylococcus haemolyticus ATCC 29970 incubated for 16 to 20 hrs by microdilution method; assay type: functional
Staphylococcus aureus [6] = experiment: Antibacterial activity against mecA-positive multidrug resistant Staphylococcus aureus NRS119 incubated for 16 to 20 hrs by microdilution method; assay type: functional
Staphylococcus aureus [7] = experiment: […] activity against methicillin-susceptible Staphylococcus aureus ATCC 29213; assay type: functional; conditions: read-out: MBC99.9
Staphylococcus aureus [8] = experiment: Antibacterial activity against mecA-positive multidrug resistant Staphylococcus aureus NRS120 incubated for 16 to 20 hrs by microdilution method; assay type: functional
[9] = Drug level in uninfected thighs of ICR mouse neutropenic thigh model of methicillin-resistant Staphylococcus aureus NRS70 infection at 10 mg/kg, sc tid administered every 8 hrs starting from 1 hr post infection and measured 7 hrs post last dose by UPLC analysis; assay type: ADME, organism-based; conditions: in vivo, BLD = below limit of detection; summary of the method: as §2
[10] = Protein binding in human plasma at 20 uM after 2 hrs by UPLC based equilibrium dialysis method; assay type: ADME, cell-free
Summary of the method: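 Human plasma was tested by rapid equilibrium dialysis at a final compound concentration of 20 μM. Dialysis ran 2 h at 37 °C on an orbital shaker. Samples were quenched in acetonitrile with internal standard and quantified by UPLC with MRM detection. Triplicate, each measured in duplicate.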

Streptococcus oralis = experiment: Antibacterial activity against Streptococcus oralis ATCC 9811 incubated for 16 to 20 hrs by microdilution method; assay type: functional; summary of the method: as §1
Mus musculus = experiment: AUC (0 to last) in ICR mouse peritonitis model infected with methicillin resistant Staphylococcus aureus ATCC 27660 at 10 mg/kg, iv administered as single dose measured up to 8 hrs by UPLC analysis; assay type: ADME, organism-based; parameters: dose 10 mg/kg, time 0 - last, route intravenous; conditions: in vivo, 8 h
Summary of the method: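 Fast PK: female ICR mice (n = 2 per time point) given single tail-vein iv injection at 5, 10 or 20 mg/kg in 25% DMSO/65% propylene glycol/10% water (2.5, 5 or 10 mg/mL); terminal cardiac blood at 5 min, 40 min, 2, 4, 8 h; plasma analysed by UPLC with internal standard calibration.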

Staphylococcus aureus [11] = experiment: Bactericidal activity against methicillin-susceptible Staphylococcus aureus ATCC 29213 assessed as bacterial count at >=1 ug/ml (reference value: 1x10^6 CFU/ml); assay type: functional
Staphylococcus aureus [12] = experiment: Antibacterial activity against methicillin-susceptible Staphylococcus aureus ATCC 29213 incubated for 16 to 20 hrs by microdilution method; assay type: functional
Staphylococcus aureus [13] = experiment: Antibacterial activity against methicillin resistant Staphylococcus aureus ATCC 27660 infected in ICR mouse model of peritonitis assessed as mouse survival at 5 mg/kg, iv administered at 30 mins and 4.5 hrs post infection measured for 48 hrs relative to control; assay type: functional
Pseudomonas aeruginosa = experiment: Antibacterial activity against Pseudomonas aeruginosa […] incubated for 16 to 20 hrs by microdilution method; assay type: functional; summary of the method: as §1
Staphylococcus aureus [14] = experiment: Antibacterial activity against mecA-positive methicillin/oxacillin/tetracycline-resistant Staphylococcus aureus ATCC 27660 incubated for 16 to 20 hrs by microdilution method; assay type: functional
[15] = Hemolytic activity against human RBC at 64 ug/ml relative to control; assay type: ADME, cell-based, Erythrocyte; conditions: erythrocyte
Summary of the method: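 Hemolysis was measured at a fixed 64 μg/mL on a 10% red-cell suspension from heparinized human blood. Triton-X served as the positive control, and results are given as percent hemolysis.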

Enterococcus faecalis [16] = experiment: Antibacterial activity against methicillin-susceptible Enterococcus faecalis ATCC 29212 incubated for 16 to 20 hrs by microdilution method; assay type: functional; summary of the method: as §1
Escherichia coli = experiment: Antibacterial activity against Escherichia coli ATCC 25922 incubated for 16 to 20 hrs by microdilution method; assay type: functional; summary of the method: as §1
Acinetobacter baumannii = experiment: Antibacterial activity against Acinetobacter baumannii ATCC 17961 incubated for 16 to 20 hrs by microdilution method; assay type: functional; summary of the method: as §1
Bacillus licheniformis = experiment: Antibacterial activity against Bacillus licheniformis ATCC 12759 incubated for 16 to 20 hrs by microdilution method; assay type: functional; summary of the method: as §1
Klebsiella pneumoniae = experiment: Antibacterial activity against Klebsiella pneumoniae ATCC 700603 incubated for 16 to 20 hrs by microdilution method; assay type: functional; summary of the method: as §1
Bacillus cereus = experiment: Antibacterial activity against Bacillus cereus ATCC 13061 incubated for 16 to 20 hrs by microdilution method; assay type: functional; summary of the method: as §1
Staphylococcus aureus [17] = experiment: Antibacterial activity against vancomycin/methicillin-resistant Staphylococcus aureus VRS1 clinical isolate incubated for 16 to 20 hrs by microdilution method; assay type: functional
HepG2 = experiment: Cytotoxicity against human HepG2 cells incubated for 16 hrs by XTT assay; assay type: cell-based; conditions: HepG2, 16 h
Summary of the method: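 HepG2 cells were tested with an XTT viability read-out, in triplicate. IC50 was obtained by nonlinear regression.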

Streptococcus pyogenes = experiment: Antibacterial activity against Streptococcus pyogenes ATCC 49399 incubated for 16 to 20 hrs by microdilution method; assay type: functional; summary of the method: as §1
Staphylococcus aureus [18] = experiment: Antibacterial activity against mecA-positive multidrug resistant Staphylococcus aureus COL NRS100 incubated for 16 to 20 hrs by microdilution method; assay type: functional
Staphylococcus aureus [19] = experiment: Antibacterial activity against methicillin-resistant Staphylococcus aureus NRS70 incubated for 16 to 20 hrs by microdilution method; assay type: functional
Enterococcus faecalis [20] = experiment: Antibacterial activity against vancomycin-resistant Enterococcus faecalis 99 clinical isolate incubated for 16 to 20 hrs by microdilution method; assay type: functional
Klebsiella aerogenes = experiment: Antibacterial activity against Enterobacter aerogenes ATCC 35029 incubated for 16 to 20 hrs by microdilution method; assay type: functional; summary of the method: as §1

CC(=O)NC[C@H]1CN(c2ccc(N3CCOCC3)c(F)c2)C(=O)O1 [LINEZOLID]
MBC (Staphylococcus aureus [1]): 8 µg/mL (≈ 23.7 µM)
MBC (Staphylococcus aureus [2]): 16 µg/mL (≈ 47.4 µM)
MIC (Enterococcus faecium): 2 µg/mL (≈ 5.93 µM)
Cp (Plasma): BLD
MIC [3]: 1 µg/mL (≈ 2.96 µM)
Activity (Staphylococcus aureus [4]): Active
MIC [5]: 2 µg/mL (≈ 5.93 µM)
MIC (Staphylococcus aureus [6]): 32 µg/mL (≈ 94.9 µM)
MBC (Staphylococcus aureus [7]): 16 µg/mL (≈ 47.4 µM)
MIC (Staphylococcus aureus [8]): 32 µg/mL (≈ 94.9 µM)
Drug uptake [9]: BLD

C#Cc1ccc(/C=C/c2nc3ccccc3c(=O)n2-c2cccc(C(=O)O)c2)cc1
PPB [10]: 99.6%
MIC (Streptococcus oralis): 128 µg/mL (≈ 326 µM)
AUClast (Mus musculus): 1540 µg·min/mL
MBC (Staphylococcus aureus [1]): 0.5 µg/mL (≈ 1.27 µM)
Activity (Staphylococcus aureus [11]): <=500 CFU/ml
MIC (Staphylococcus aureus [12]): 0.03 µg/mL (≈ 0.0764 µM)
MBC (Staphylococcus aureus [2]): 1 µg/mL (≈ 2.55 µM)
Efficacy (Staphylococcus aureus [13]): >50%
MIC (Enterococcus faecium): > 128 µg/mL
MIC (Pseudomonas aeruginosa): ≥ 16 µg/mL
MIC (Staphylococcus aureus [14]): 0.06 µg/mL (≈ 0.153 µM)
Activity [15]: < 1%
MIC [3]: 0.008 µg/mL (≈ 0.0204 µM)
MIC (Enterococcus faecalis [16]): > 128 µg/mL
MIC (Escherichia coli): ≥ 16 µg/mL
MIC (Acinetobacter baumannii): ≥ 16 µg/mL
MIC (Bacillus licheniformis): 128 µg/mL (≈ 326 µM)
MIC (Klebsiella pneumoniae): ≥ 16 µg/mL
MIC (Bacillus cereus): 128 µg/mL (≈ 326 µM)
MIC (Staphylococcus aureus [17]): 0.5 µg/mL (≈ 1.27 µM)
IC50 (HepG2): 82 µg/mL (≈ 209 µM)
MIC (Streptococcus pyogenes): 128 µg/mL (≈ 326 µM)
MIC (Staphylococcus aureus [18]): 0.25 µg/mL (≈ 0.637 µM)
MIC (Staphylococcus aureus [6]): 0.06 µg/mL (≈ 0.153 µM)
MBC (Staphylococcus aureus [7]): 0.125 µg/mL (≈ 0.319 µM)
MIC (Staphylococcus aureus [8]): 0.5 µg/mL (≈ 1.27 µM)
MIC (Staphylococcus aureus [19]): 0.03 µg/mL (≈ 0.0764 µM)
MIC (Enterococcus faecalis [20]): 128 µg/mL (≈ 326 µM)
MIC (Klebsiella aerogenes): ≥ 16 µg/mL
